ChEMBL document CHEMBL1129419, “1-Aminocyclobutanecarboxylic acid derivatives as novel structural elements in bioactive peptides: application to tuftsin analogs” (J Med Chem, 1996)
Where a SMILES comes first, the peptide text is derived from it.

Experiments:
[1] = Plasma half life of compound reported; format: ADME, cell-free
Procedure, shortened: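 Peptide (0.5 mg) was incubated in 0.5 mL human serum at 37 °C. Aliquots were taken at 0-240 min, boiled at 90-95 °C for 5 min, diluted with water and centrifuged. Intact peptide was quantified by isocratic RP-HPLC at 220 nm, with peak area referenced to an internal serum peak and time 0 set at 100%. Half-life was read from the degradation time course.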

[2] = Compound was evaluated for the secretion of interleukin-6 (IL-6) by macrophages incubated in the presence of antigen Keyhole Limpet Hemocyanin (KLH) at concentration of 2 x 10E-7 M; format: functional
Procedure, shortened: (§1)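 Thioglycollate-elicited peritoneal macrophages from (BALB/c x C3H.eb)F1 mice (6-8 weeks), >90% pure, cultured at 10⁶/mL in DMEM for 48 h at 37 °C, 5% CO₂. Incubated 20 h in triplicate with KLH plus peptide (2 × 10^-7 to 2 × 10^-9 M). Pooled supernatants were assayed for IL-6 by B9 hybridoma proliferation ([³H]thymidine, 2-fold dilutions), giving arbitrary units with KLH alone set at 1000 units. Three experiments were averaged.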

[3] = Compound was evaluated for the secretion of interleukin-6 (IL-6) by macrophages incubated in the presence of antigen Keyhole Limpet Hemocyanin (KLH) at concentration of 2 x 10E-8 M; format: functional; procedure, shortened: as §1
[4] = Compound was evaluated for the secretion of interleukin-6 (IL-6) by macrophages incubated in the presence of antigen Keyhole Limpet Hemocyanin (KLH) at concentration of 2 x 10E-9 M; format: functional; procedure, shortened: as §1

SMILES | half-life [1] | T1/2 [1] | Secretion [2] | Secretion [3] | Secretion [4]
C[C@@H](O)[C@H](N)C(=O)N[C@]1(C(=O)N2CCC[C@H]2C(=O)N[C@@H](CCCN=C(N)N)C(=O)O)C[C@@H](CN)C1 |  |  | 68% | 54% | 
C[C@@H](O)[C@H](N)C(=O)NC1(C(=O)N2CCC[C@H]2C(=O)N[C@@H](CCCN=C(N)N)C(=O)O)CC(CCN)C1 (some centres undefined) | 13 min |  |  |  | 
NCCCC[C@H](NC(=O)[C@]1(N)C[C@H](CO)C1)C(=O)N1CCC[C@H]1C(=O)N[C@@H](CCCN=C(N)N)C(=O)O |  |  | 125% | 29% | 
C[C@@H](O)[C@H](N)C(=O)N[C@@H](CCCCN)C(=O)N1CCC[C@H]1C(=O)N[C@@H](CCCN=C(N)N)C(=O)O (H-TKPR-OH) |  |  | 78% | 42% | 32%
C[C@@H]1CC[C@]1(NC(=O)[C@H](CCCCN)NC(=O)[C@@H](N)[C@@H](C)O)C(=O)N[C@@H](CCCNC(=N)N)C(=O)O (stereo in doubt; 27) |  |  | 30% |  | 

More lines, main results first:

half-life [1] | T1/2 [1] | SMILES | Secretion [2] | Secretion [3] | Secretion [4]
11 min |  | C[C@@H](O)[C@H](N)C(=O)N[C@@H](CCCCN)C(=O)N1CCC[C@H]1C(=O)N[C@]1(C(=O)O)C[C@@H](CN=C(N)N)C1 |  |  | 
25 min |  | C[C@@H]1CC[C@]1(NC(=O)[C@H](CCCCN)NC(=O)[C@@H](N)[C@@H](C)O)C(=O)N[C@@H](CCCNC(=N)N)C(=O)O (stereo in doubt; 27a) | 141% | 95% | 
 | 15 min | C[C@@H]1CC[C@]1(NC(=O)[C@H](CCCCN)NC(=O)[C@@H](N)[C@@H](C)O)C(=O)N[C@@H](CCCNC(=N)N)C(=O)O (stereo in doubt; 27b) |  |  | 
